Test results as given in paper PMC5564211 (European journal of medicinal chemistry, 2017).

Experiments:
α1-adrenoceptors = test: [3H]prazosin binding displacement; design: species or system mouse; settings: [3H]prazosin displacement; for IC50: values as rounded in text
How it was run: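 Competition binding against 1.5 nM [³H]prazosin in mouse hippocampal homogenate, with test compound added over a range of concentrations to build concentration–effect displacement curves. IC50 is derived by non-linear regression curve fitting. Each ligand's fitted curve is compared statistically with reference-ligand curves.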

mouse [1] = settings: mice, previously published studies; cited from earlier work
mouse [2] = test: Antidepressant-like activity assay; type: in vivo; settings: mice, TST, given alone without SSRI
How it was run: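 Mice given test compound were scored for immobility time in the tail suspension test. A saline-treated group served as control. Groups were compared with saline by one-way ANOVA with Dunnett's post-hoc test, with significance set at P < 0.05.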

mouse [3] = test: Locomotor activity assay; type: in vivo; settings: mice; for effect on locomotion compared with the same dose of D-22: 1 mg/kg ip, one-way ANOVA, Dunnett's test

Compound | independent antidepressant-like activity (reduction in immobility time) (mouse [2]) | IC50 (α1-adrenoceptors) | other results
C[C@]12C[C@H](O)[C@H]3[C@@H](CCC4=CC(=O)CC[C@@]43C)[C@@H]1CC[C@@H]2C(=O)CO [Corticosterone, corticosterone, reference compound] |  |  | inhibition at adrenoceptors (α1-adrenoceptors): weak inhibitor
CCN1/C(=C/c2ccc3ccccc3[n+]2CC)C=Cc2ccccc21.[I-] [D-22, decynium-22, reference compound] | none of the analogues, including D-22, displayed antidepressant-like activity |  | effect on immobility time (mouse [1]): without effect on immobility time unless paired with an SSRI; effect on locomotor activity (mouse [3]; 0.1 mg/kg ip, p=0.44): not at 0.1 mg/kg; effect on locomotor activity (mouse [3]; 1.0 mg/kg ip, cumulative beam breaks 60 to 120 minutes following injection): completely suppressed locomotor activity
CCOc1ccccc1OCCN[C@H](C)Cc1ccc(OC)c(S(N)(=O)=O)c1 [Tamsulosin, tamsulosin, reference compound] |  | ~2 nM | 
CN1/C(=C\c2cc[n+](C)c3ccccc23)C=Cc2ccccc21.O=C([O-])C(F)(F)F [analogue 1, 1,1′-Dimethyl-2,4′-cyanine trifluoroacetate] | do not impart independent antidepressant-like activity |  | 
CC(C)[n+]1ccc(/C=C2/C=Cc3ccccc3N2C)c2ccccc21.O=C([O-])C(F)(F)F [analogue 2, 1-Methyl-1′-isopropyl-2,4′-cyanine trifluoroacetate] | do not impart independent antidepressant-like activity | ~1000 nM | 
CCN1/C(=C/c2ccc3cc(Cl)ccc3[n+]2CC)C=Cc2ccccc21.[I-] [analogue 6, (E)-6-Chloro-1-ethyl-2-((1-ethylquinolin-2(1H)-ylidene)methyl)quinolinium iodide] | impart independent antidepressant-like activity | 500 nM | effect on locomotion compared with the same dose of D-22 (mouse [3]): affected locomotion significantly less than D-22
(E)-1-Ethyl-2-((1-ethylquinolin-2(1H)-ylidene)methyl)-6-fluoro-4a,8a-dihydro quinolinium iodide [analogue 5] | impart independent antidepressant-like activity | 300 nM | 
(E)-1-Ethyl-2-((1-ethylquinolin-2(1H)-ylidene)methyl)-6-iodo-4a,8a-dihydro-quinolinium iodide [analogue 7] | do not impart independent antidepressant-like activity | 700 nM | effect on locomotion compared with the same dose of D-22 (mouse [3]): affected locomotion significantly less than D-22
